We go through two molecules from ChEMBL document CHEMBL3612036, “Design, Synthesis, and Cardioprotective Effects of N-Mercapto-Based Hydrogen Sulfide Donors” (J Med Chem, 2015).

As usually defined, the inhibition in vivo is how much of the control response was suppressed.

SMILES strings stand for the structures. Calls of active or inactive are those of the source. No cut-off for these calls is given here.

A short description of data set [1]: […] peak time for H2S release in pH 7.4 PBS buffer containing 10% THF incubated for 2 hrs at room temperature in presence of cysteine by methylene blue based UV-Vis spectrometry. In kind it is physicochemical. As to conditions: pH 7.4, 2 h. A digest of the protocol: (§1)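 Donor (30 mM THF stock; 0.1 mM final) was added to PBS (pH 7.4, 50 mM)/THF 9:1 containing the stated thiol, at room temperature for 2 h. 1.0 mL aliquots were taken periodically into methylene blue cocktail (zinc acetate, N,N-dimethyl-p-phenylenediamine in HCl, FeCl3 in HCl) and reacted 15 min. Absorbance was read at 670 nm and H2S quantified against a Na2S calibration curve; peak concentration and peak time were recorded.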

Data set [2] concerns Mus musculus. Nature of the data set: Cardioprotective activity in C57BL6/J mouse model of myocardial ischemia/reperfusion assessed as reduction in infarct size per area-at-risk at 100 ug/kg dosed through direct intracardiac injection at time of reperfusion by TTC staining method. The data set is classed as functional. Particulars: Myocardium. A digest of the protocol:
(§2)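 Male C57BL/6J mice, 10–12 weeks old, anesthetised with pentobarbital (50 mg/kg) plus ketamine (60 mg/kg). Left coronary artery occluded with PE-10 tubing for 45 min. Single intracardiac injection at reperfusion; vehicle 0.5% v/v THF in sterile saline. Reperfusion lasted 24 h, then area-at-risk and infarct measured by Evans blue/TTC staining. n = 6–17 per group.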

The subject of data set [3] is H9c2. As to the kind of experiment: Cytotoxicity against rat H9c2 cells assessed as reduction in cell viability at <40 uM incubated for 1 hr by CCK8 assay. Particulars: h9c2, 1 h. The data set is classed as cell-based. The method in brief: (§3)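 H9c2 cells (high-glucose DMEM, 10% FBS, 37 °C, 5% CO2) were exposed 1 h to donor over 20–160 μM, either alone or with 480 μM cysteine, then washed twice with PBS. Viability was measured by CCK-8 (1:10 dilution, 3 h at 37 °C, absorbance 450 nm). The mean OD of 4 wells was expressed as % of control, in triplicate.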

Data set [4] relates to Mus musculus. As to the kind of experiment: Cardioprotective activity in C57BL6/J mouse model of myocardial ischemia/reperfusion assessed as reduction in circulating cardiac troponin-1 level at 100 ug/kg dosed through direct intracardiac injection at time of reperfusion. The data set is classed as functional, organism-based. As to conditions: Heart. A digest of the protocol: (§4)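 Male C57BL/6J mice, 10–12 weeks old, were anesthetized with pentobarbital (50 mg/kg) plus ketamine (60 mg/kg). The left coronary artery was occluded for 45 min. At reperfusion, donor was injected intracardiac: dissolved in THF, diluted in sterile saline to 0.05 or 0.1 mg/mL, final 0.5% v/v THF. Vehicle was 0.5% THF in saline. Tail-vein blood was drawn at 4 h reperfusion for troponin I.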

Data set [5] can be described thus: GSH-induced H2S release assessed as peak H2S level in pH 7.4 PBS buffer containing 10% THF incubated for 2 hrs at room temperature in presence of 1 mM GSH by methylene blue based UV-Vis spectrometry. In kind it is physicochemical. As to conditions: pH 7.4, 2 h. A digest of the protocol:
as §1

The test system of data set [6] is Mus musculus. Nature of the data set: Effect on area-at-risk per left ventricle in C57BL6/J mouse model of myocardial ischemia/reperfusion at 50 and 100 ug/kg dosed through direct intracardiac injection at time of reperfusion by TTC staining method. In kind it is organism-based, Heart left ventricle. Particulars: in vivo, 0.1 mg/kg. A digest of the protocol:
as §2

The test system of data set [7] is H9c2. As to the kind of experiment: Cytotoxicity against rat H9c2 cells assessed as reduction in cell viability at >80 uM incubated for 1 hr by CCK8 assay. The data set is classed as cell-based. Particulars: h9c2, 1 h. A digest of the protocol:
as §3
A general note: Tetrazolium assays rely on reduction of a dye to a coloured formazan, in cell work by metabolically active cells.

The test system of data set [8] is Mus musculus. Nature of the data set: Cardioprotective activity in C57BL6/J mouse model of myocardial ischemia/reperfusion assessed as reduction in infarct size per area-at-risk at 50 ug/kg dosed through direct intracardiac injection at time of reperfusion by TTC staining method. As to conditions: Myocardium. In kind it is functional. A digest of the protocol: as §2

The subject of data set [9] is H9c2. As to the kind of experiment: Cytotoxicity against rat H9c2 cells assessed as reduction in cell viability at 160 uM in presence of 480 uM cysteine incubated for 1 hr by CCK8 assay. The data set is classed as cell-based. Particulars: h9c2, 1 h. A digest of the protocol: as §3
The test system of data set [10] is Mus musculus. Nature of the data set: Cardioprotective activity in C57BL6/J mouse model of myocardial ischemia/reperfusion assessed as reduction in infarct size per area-at-risk dosed through direct intracardiac injection at time of reperfusion by TTC staining method. In kind it is functional, organism-based. Particulars: Myocardium. The method in brief: as §2

The subject of data set [11] is H9c2. As to the kind of experiment: Cytoprotective activity against H2O2-induced cell damage in rat H9c2 cells at 160 uM pre-incubated for 1 hr before H2O2 challenge for 5 hrs in presence of 480 uM cysteine by LDH release assay. In kind it is functional, cell-based. The method in brief:
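H9c2 cells at about 70% confluence were preconditioned 1 h with donor plus cysteine (480 μM), then treated with H2O2 (400 μM) for 5 h. Extracellular LDH was measured in supernatant; intracellular LDH in lysate made with 2% Triton X-100 in DMEM. Kit reaction ran 10 min at room temperature, read at 490/600 nm. % release = extracellular/(extracellular+intracellular). Run 4 times.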
Background: Release of lactate dehydrogenase indicates damage to the cell membrane.

The nature of data set [12]: GSH-induced H2S release assessed as peak H2S level in pH 7.4 PBS buffer containing 10% THF incubated for 2 hrs at room temperature in presence of cysteine by methylene blue based UV-Vis spectrometry. The data set is classed as physicochemical. Particulars: pH 7.4, 2 h. The method in brief: as §1
The nature of data set [13]: […] peak time for H2S release in pH 7.4 PBS buffer containing 10% THF incubated for 2 hrs at room temperature in presence of 1 mM GSH by methylene blue based UV-Vis spectrometry. In kind it is physicochemical. Particulars: pH 7.4, 2 h. The method in brief: as §1
In data set [14] the test system is H9c2. Nature of the data set: Cytoprotective activity against H2O2-induced cell damage in rat H9c2 cells assessed as reduction in mitochondrial membrane potential loss at 160 uM pre-incubated for 1 hr before H2O2 challenge for 5 hrs in presence of 480 uM cysteine by Rh123 dye based fluorescent microscopy. The data set is classed as functional. A digest of the protocol:
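H9c2 cells were grown in high-glucose DMEM with 10% FBS at 37 °C, 5% CO2. They were pretreated 1 h with donor plus cysteine (480 μM), then given H2O2 (400 μM) for 5 h. Rh123 (10 mg/L) was added for 15 min at 37 °C. Fluorescence microscopy gave mean Rh123 intensity from four random fields.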

Data set [15] has as its system Mus musculus. Nature of the data set: Cardioprotective activity in C57BL6/J mouse model of myocardial ischemia/reperfusion assessed as reduction in circulating cardiac troponin-1 level at 50 ug/kg dosed through direct intracardiac injection at time of reperfusion. In kind it is functional, organism-based. Particulars: Heart. A digest of the protocol:
as §4

Data set [16] is described as follows: Induction of […] release in pH 7.4 PBS buffer containing 10% THF incubated for 2 hrs at room temperature in presence of 0.5 mM cysteine by methylene blue based UV-Vis spectrometry. As to conditions: pH 7.4, 2 h. The data set is classed as physicochemical. The method in brief:
as §1

A short description of data set [17]: Induction of […] release in pH 7.4 PBS buffer containing 10% THF incubated for 2 hrs at room temperature in presence of 2 mM cysteine by methylene blue based UV-Vis spectrometry. In kind it is physicochemical. Particulars: pH 7.4, 2 h. The method in brief:
as §1

For the molecule `O=C(NSC(=O)c1ccc(F)cc1)c1ccccc1`, the Time in data set [1] came to 50 min; in [13], 55 min. Further, the inhibition in vivo at 0.1 mg/kg in [2] came to 50%. Also, the Activity entry was “Non-toxic” in [3]; 40.6 µM in [5]; “Non-toxic” in [6]; “Toxic” in data set [7]; “Non-toxic” in [9]; 39.5 µM in [12]. Also, the inhibition entry in data set [4] and in [15] was “Active” throughout. Further, the inhibition in vivo at 0.05 mg/kg in data set [8] stood at 50%. In addition, the inhibition entry in [10] was “Dose-dependent effect”. Also, the result in [11] and in data set [14] was Active.
In the case of `O=C(NSC(=O)c1ccccc1)c1ccccc1`, the Time in data set [1] is 55 min; in [13] it was 65 min. The inhibition in vivo at 0.1 mg/kg in data set [2] was found to be 35%. Moreover, the Activity result is “Non-toxic” in data set [3]; “Not Active” in data set [16]; 51.2 µM in [5]; “Active” in data set [17]; “Non-toxic” in data set [6]; “Toxic” in [7]. For the same molecule, the Activity entry was “Non-toxic” in data set [9] and 55.8 µM in [12]. Also, the inhibition result in data set [10] is “Dose-dependent effect”. Besides, the outcome in [11] and in [14] was Active.
